For assay [1], the species on record is Rattus norvegicus. Nature of the assay: Inhibition of rat heart cAMP phosphodiesterase.
The target in assay [2] is T1, Phosphodiesterase 3 (Homo sapiens, UniProt Q14432+Q13370). The experiment in a line: In vitro inhibition of cyclic AMP phosphodiesterase from human platelets.
The species entered for the next assay is Homo sapiens. Nature of the assay: Inhibition of ADP-induced platelet aggregation. Type of assay: functional. In short, it runs like this:
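Human citrated PRP (200g, 15 min, room temperature), aspirin-free donors. Compound in DMF or Me2SO preincubated 5 min with stirred PRP at 37 °C. Aggregation induced by 5 μM ADP, followed turbidimetrically. Repeated at least twice with different donors; IC50 graphical.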

The species named for assay [3] is Rattus norvegicus. The experiment in a line: Inhibition of rat heart cAMP phosphodiesterase (weak partial inhibition).
The target in assay [4] is T1, Phosphodiesterase 3. Nature of the assay: Inhibition of human platelet cAMP phosphodiesterase at 10e-4 M.

Experimental findings from ChEMBL document CHEMBL1123669 (J Med Chem, 1987) are described below.

A word on the IC25: it is the concentration at which the effect reaches the 25% level. A word on the IC50: it is the concentration that inhibits the measured activity by half. Low readings indicate higher potency, high ones lower potency.

In the assay filed under Rattus norvegicus [1], `CN(C(=O)CCCOc1ccc2c(c1)SCC(=O)N2)C1CCCCC1` gave an IC25 of 1400 nM. This molecule also registered an IC50 on Phosphodiesterase 3 [2] of 1800 nM.

In turn, `CN(C(=O)CCCOc1ccc2[nH]c(=O)oc(=O)c2c1)C1CCCCC1` gave an IC25 in the assay listed under Rattus norvegicus [1] greater than 30000 nM. The same molecule returned an IC50 on Phosphodiesterase 3 [2] of 4400 nM.

Turning to `COc1ccc2c(c1)CN1CC(=O)NC1=N2`, the IC50 is 4000 nM in the assay listed under Homo sapiens and 1500 nM at Phosphodiesterase 3 [2].

For `O=C1CN2Cc3c(ccc(Cl)c3Cl)N=C2N1` [ANAGRELIDE], the IC50 in the assay filed under Homo sapiens is 2600 nM. The molecule further registered an IC25 in the assay listed under Rattus norvegicus [3] greater than 100000 nM.

Turning to `CN(C(=O)CCCOc1ccc2c(c1)CN1CC(=O)NC1=N2)C1CCCCC1` [LIXAZINONE], the IC50 turned out to be 110 nM in the assay listed under Homo sapiens and 10 nM on Phosphodiesterase 3 [2]. In addition, it took 600 nM to reach the 25% level in the assay filed under Rattus norvegicus [1] (IC25).

For the molecule `COc1ccc2c(c1)CNC(=O)N2`, the IC50 against Phosphodiesterase 3 [4] turned out to be 35000 nM.

Consider `CN(C(=O)CCCOc1ccc2[nH]c(=O)ccc2c1)C1CCCCC1` [CILOSTAMIDE], for which the IC50 in the assay listed under Homo sapiens was found to be 1900 nM. The molecule further returned an IC25 in the assay listed under Rattus norvegicus [1] of 700 nM.

Consider `COc1ccc2c(c1)CSC(=O)N2`, for which the IC50 against Phosphodiesterase 3 [2] turned out to be 13000 nM.

In turn, `CN(C(=O)CCCOc1ccc2nc(O)sc2c1)C1CCCCC1` had an IC25 in the assay listed under Rattus norvegicus [1] greater than 10000 nM. The IC50 at Phosphodiesterase 3 [2] turned out to be 10000 nM.

On to `CN(C(=O)CCCOc1ccc2c(c1)OCC(=O)N2)C1CCCCC1`, for which the 25% effect level in the assay listed under Rattus norvegicus [1] (IC25) was put at 1300 nM. This molecule also came in with an IC50 on Phosphodiesterase 3 [2] of 3400 nM.

`CN(C(=O)CCCOc1ccc2c(c1)C(=O)NCC(=O)N2)C1CCCCC1` had a concentration for an effect of 25% (IC25) in the assay listed under Rattus norvegicus [1] of 50000 nM. Further, the IC50 against Phosphodiesterase 3 [2] amounted to 3600 nM.

In turn, `COc1ccc2c(c1)COC(=O)N2` registered an IC50 against Phosphodiesterase 3 [2] of 100000 nM.

As for `CN(C(=O)CCCOc1ccc2[nH]c(=O)[nH]c(=O)c2c1)C1CCCCC1`, in the assay filed under Rattus norvegicus [1], it took 1300 nM to reach the 25% level (IC25). In addition, the IC50 on Phosphodiesterase 3 [2] is 1150 nM.

`CN(C(=O)CCCOc1ccc2c(c1)COC(=O)N2)C1CCCCC1`: the IC25 in the assay filed under Rattus norvegicus [1] stood at 1000 nM. Besides, the 50% inhibitory concentration (IC50) against Phosphodiesterase 3 [2] was 1150 nM.

At Phosphodiesterase 3 [2], `COc1ccc2nc(O)sc2c1` came in with an IC50 of 21000 nM.

Take `CN(C(=O)CCCOc1ccc2c(c1)CNC(=O)N2)C1CCCCC1`: it took 880 nM to reach the 25% level in the assay listed under Rattus norvegicus [1] (IC25). In addition, on Phosphodiesterase 3 [2], the half-maximal inhibitory concentration (IC50) turned out to be 1300 nM.

In the case of `CCCCCCOc1ccc2c(c1)CN1CC(=O)NC1=N2`, the IC50 worked out at 62000 nM in the assay listed under Homo sapiens and 290 nM on Phosphodiesterase 3 [2]. The same molecule yielded an IC25 in the assay filed under Rattus norvegicus [1] of 320 nM.

In the case of `CN(C(=O)CCCOc1ccc2c(c1)CSC(=O)N2)C1CCCCC1`, in the assay listed under Rattus norvegicus [1], the 25% effect level (IC25) was put at 380 nM. At Phosphodiesterase 3 [2], the IC50 was determined as 190 nM.

`CN(C(=O)CCCOc1ccc2c(c1)CCC(=O)N2)C1CCCCC1` yielded an IC25 in the assay listed under Rattus norvegicus [1] of 1500 nM. For the same molecule, the IC50 at Phosphodiesterase 3 [2] was found to be 1350 nM.
